Results collected from several papers.
Protocols differ between the studies behind these lines.
ENAH: Protein enabled homolog (ENAH, UniProt Q8N8S7)
DPP4: Dipeptidyl peptidase 4 (DPP4, Homo sapiens, UniProt P27487)
pknB: Serine/threonine-protein kinase PknB (pknB, Mycobacterium tuberculosis, UniProt P9WI81)
1-deoxy-D-xylulose 5-phosphate reductoisomerase: 1-deoxy-D-xylulose 5-phosphate reductoisomerase (Mycobacterium tuberculosis, UniProt P9WNS1)

| Structure (SMILES) | target | test | conditions | quantity | value |
| --- | --- | --- | --- | --- | --- |
| CN1[C@H]2CC[C@@H]1[C@@H](c1cc(-c3ccccc3)no1)[C@H](OC(c1ccc(F)cc1)c1ccc(F)cc1)C2 | Transporter (Slc6a2, Rattus norvegicus, UniProt Q63380) | ligand displacement, radioligand | cell membranes | Ki | 0.413 µM |
| CC(=O)N[C@@H](CO)C(=O)N[C@@H](Cc1ccccc1)C(=O)N[C@@H](CCC(=O)O)C(=O)N[C@@H](Cc1ccccc1)C(=O)N1CCC[C@H]1C(=O)N1CCC[C@H]1C(=O)N1CCC[C@H]1C(=O)N1CCC[C@H]1C(=O)N[C@H](C(=O)N[C@@H](CCC(=O)O)C(=O)N[C@@H](CC(=O)O)C(=O)N[C@@H](CCC(=O)O)C(=O)N[C@@H](CC(C)C)C(N)=O)[C@@H](C)O | ENAH | binding, fluorescence |  | Kd | 13 µM |
| CC(C)[C@H](N)C(=O)N1CCC[C@H]1C(=O)N[C@H](C(=O)N1CCC[C@H]1C(=O)N[C@@H](CCCCN)C(=O)O)C(C)C | DPP4 | enzyme activity, inhibitor, absorbance | pH 8 | IC50 | 104 µM |
| CC(C)(C)OC(=O)N1CCN(c2ccc(Nc3nccc(-c4ccccc4)n3)cc2C(F)(F)F)CC1 | pknB | cell-free assay, inhibitor |  | Ki | > 5.9 µM |
| CC(C)[C@H](N)C(=O)N1CCC[C@H]1C(=O)N[C@H](C(=O)N1CCC[C@H]1C(=O)N[C@H](C(=O)O)[C@@H](C)O)C(C)C | DPP4 | enzyme activity, inhibitor, absorbance | pH 8 | IC50 | 131 µM |
| CC(=O)N(O)CCC(c1ccc(-c2cccc(C)c2)cc1)P(=O)(O)O (centres unmarked) | 1-deoxy-D-xylulose 5-phosphate reductoisomerase | enzyme activity, inhibitor, absorbance | pH 7.5 | IC50 | 2.4 µM |
| CC(=O)N[C@@H](CO)C(=O)N[C@@H](Cc1ccccc1)C(=O)N[C@@H](CCC(=O)O)C(=O)N[C@@H](Cc1ccccc1Cl)C(=O)N1CCC[C@H]1C(=O)N1CCC[C@H]1C(=O)N1CCC[C@H]1C(=O)N1CCC[C@H]1C(=O)N[C@H](C(=O)N[C@@H](CCC(=O)O)C(=O)N[C@@H](CC(=O)O)C(=O)N[C@@H](CC(=O)O)C(=O)N[C@@H](CC(C)C)C(N)=O)[C@@H](C)O | ENAH | binding, fluorescence |  | Kd | 1.43 µM |
| CC(=O)N(O)CCC(c1cc2ccccc2o1)P(=O)(O)O (centres unmarked) | 1-deoxy-D-xylulose 5-phosphate reductoisomerase | enzyme activity, inhibitor, absorbance | pH 7.5 | IC50 | 9.6 µM |
| COc1cccc(-c2ccnc(Nc3ccc(N4CCN(C(=O)OC(C)(C)C)CC4)c(C(F)(F)F)c3)n2)c1 | pknB | cell-free assay, inhibitor |  | Ki | > 5.9 µM |
| CC(=O)N(O)CCC(c1ccc(-c2cccnc2)cc1)P(=O)(O)O (centres unmarked) | 1-deoxy-D-xylulose 5-phosphate reductoisomerase | enzyme activity, inhibitor, absorbance | pH 7.5 | IC50 | 0.8 µM |
| CC(C)C[C@H](NC(=O)[C@@H]1CCCN1C(=O)[C@@H](NC(=O)[C@@H]1CCCN1C(=O)[C@@H](N)C(C)C)C(C)C)C(=O)O | DPP4 | enzyme activity, inhibitor, absorbance | pH 8 | IC50 | 130 µM |
